In series [1] the test system is Escherichia coli. Kind of series: Antibacterial activity against Escherichia coli at 5 mg/ml after 20-24 hrs by filter paper disc method. In kind it is functional. As to conditions: read-out: DIZ. The method, boiled down: (§1)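 Filter paper disc diffusion on nutrient agar, with nutrient-agar cultures as inocula. 6.5 mm paper discs were saturated with test solutions at 5 or 10 mg ml-1, with chloramphenicol at the same levels as reference. Plates were incubated at 37 ± 1 °C for 20–24 h. The growth-inhibition zone diameter was measured, and three diameters were averaged per sample.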

In series [2] the test system is Bacillus subtilis. Kind of series: Antibacterial activity against Bacillus subtilis at 10 mg/ml after 20-24 hrs by filter paper disc method. In kind it is functional. As to conditions: read-out: DIZ. Summed up: as §1
Series [3] concerns Bacillus subtilis. The series can be described thus: Antibacterial activity against Bacillus subtilis at 5 mg/ml after 20-24 hrs by filter paper disc method. As to conditions: read-out: DIZ. It is filed as functional. Summed up: as §1
Series [4] has as its system Bacillus cereus. Kind of series: Antibacterial activity against Bacillus cereus at 10 mg/ml after 20-24 hrs by filter paper disc method. In kind it is functional. Conditions: read-out: DIZ. The method, boiled down:
as §1

Series [5] relates to Escherichia coli. The series can be described thus: Antibacterial activity against Escherichia coli at 10 mg/ml after 20-24 hrs by filter paper disc method. It is filed as functional. As to conditions: read-out: DIZ. The method, boiled down: as §1
For a further series, the target named is Cholinesterase (Homo sapiens, UniProt P06276). Kind of series: Inhibition of human BChE by Ellman method. Summed up: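 BChE activity was run as in the Ellman AChE format: thiocholine released from butyrylthiocholine was read with DTNB. Lyophilised enzyme was diluted in 100 mM phosphate buffer, pH 8. IC50 was taken from a plot of VI/V0 against log[I].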
Cholinesterase, sequence (P06276 whole entry): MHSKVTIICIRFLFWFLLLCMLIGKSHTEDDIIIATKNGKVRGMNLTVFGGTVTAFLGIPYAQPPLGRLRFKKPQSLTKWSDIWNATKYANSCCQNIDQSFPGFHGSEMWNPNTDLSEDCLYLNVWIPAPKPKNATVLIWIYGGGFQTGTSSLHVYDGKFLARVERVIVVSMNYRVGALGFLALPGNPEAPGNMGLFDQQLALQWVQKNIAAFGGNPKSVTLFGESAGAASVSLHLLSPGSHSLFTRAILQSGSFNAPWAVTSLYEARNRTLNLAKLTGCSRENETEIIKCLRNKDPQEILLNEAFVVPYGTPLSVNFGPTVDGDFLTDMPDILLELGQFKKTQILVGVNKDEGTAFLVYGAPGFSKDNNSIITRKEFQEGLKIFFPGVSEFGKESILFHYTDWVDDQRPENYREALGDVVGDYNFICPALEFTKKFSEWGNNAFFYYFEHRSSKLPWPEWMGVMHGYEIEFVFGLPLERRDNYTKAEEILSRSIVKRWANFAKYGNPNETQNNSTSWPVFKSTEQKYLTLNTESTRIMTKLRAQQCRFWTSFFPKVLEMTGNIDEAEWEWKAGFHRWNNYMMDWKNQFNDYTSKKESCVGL
Background: In Ellman's method for cholinesterases, released thiocholine reacts with DTNB.

A further series addresses Acetylcholinesterase (Homo sapiens, UniProt P22303). Kind of series: Inhibition of human AChE by Ellman method.
The test system of series [6] is Staphylococcus aureus. Kind of series: Antibacterial activity against Staphylococcus aureus at 10 mg/ml after 20-24 hrs by filter paper disc method. It is filed as functional. As to conditions: read-out: DIZ. Summed up:
as §1

The nature of series [7]: Lipophilicity, log P of the compound. In kind it is physicochemical. As to conditions: octanol/water.
Series [8] has as its system Staphylococcus aureus. Kind of series: Antibacterial activity against Staphylococcus aureus at 5 mg/ml after 20-24 hrs by filter paper disc method. In kind it is functional. Conditions: read-out: DIZ. Summed up:
as §1

For series [9], the system named is Klebsiella pneumoniae. The series can be described thus: Antibacterial activity against Klebsiella pneumoniae at 5 mg/ml after 20-24 hrs by filter paper disc method. In kind it is functional. Conditions: read-out: DIZ. Summed up: as §1
In series [10] the test system is Klebsiella pneumoniae. The series can be described thus: Antibacterial activity against Klebsiella pneumoniae at 10 mg/ml after 20-24 hrs by filter paper disc method. It is filed as functional. Conditions: read-out: DIZ. Summed up: as §1
Series [11] has as its system Bacillus cereus. The series can be described thus: Antibacterial activity against Bacillus cereus at 5 mg/ml after 20-24 hrs by filter paper disc method. In kind it is functional. Conditions: read-out: DIZ. The method, boiled down: as §1
The test system of series [12] is Pseudomonas aeruginosa. The series can be described thus: Antibacterial activity against Pseudomonas aeruginosa at 10 mg/ml after 20-24 hrs by filter paper disc method. In kind it is functional. As to conditions: read-out: DIZ. The method, boiled down: as §1
Series [13] deals with Pseudomonas aeruginosa. Kind of series: Antibacterial activity against Pseudomonas aeruginosa at 5 mg/ml after 20-24 hrs by filter paper disc method. In kind it is functional. As to conditions: read-out: DIZ. The method, boiled down:
as §1

Drawing on ChEMBL document CHEMBL1275282, “Synthesis, characterization, oxidative degradation, antibacterial activity and acetylcholinesterase/butyrylcholinesterase inhibitory effects of some new phosphorus(V) hydrazides” (Eur J Med Chem, 2010), this text covers zone of inhibition, IC50 and logP for eleven molecules.

Broadly, the IC50 is the concentration needed to halve the response being measured. Lower therefore signals greater potency. As usually defined, the logP is a log measure of how a compound divides between an organic and an aqueous phase. Read a low logP as a more hydrophilic compound.

Acetylcholinesterase, sequence (P22303 whole entry): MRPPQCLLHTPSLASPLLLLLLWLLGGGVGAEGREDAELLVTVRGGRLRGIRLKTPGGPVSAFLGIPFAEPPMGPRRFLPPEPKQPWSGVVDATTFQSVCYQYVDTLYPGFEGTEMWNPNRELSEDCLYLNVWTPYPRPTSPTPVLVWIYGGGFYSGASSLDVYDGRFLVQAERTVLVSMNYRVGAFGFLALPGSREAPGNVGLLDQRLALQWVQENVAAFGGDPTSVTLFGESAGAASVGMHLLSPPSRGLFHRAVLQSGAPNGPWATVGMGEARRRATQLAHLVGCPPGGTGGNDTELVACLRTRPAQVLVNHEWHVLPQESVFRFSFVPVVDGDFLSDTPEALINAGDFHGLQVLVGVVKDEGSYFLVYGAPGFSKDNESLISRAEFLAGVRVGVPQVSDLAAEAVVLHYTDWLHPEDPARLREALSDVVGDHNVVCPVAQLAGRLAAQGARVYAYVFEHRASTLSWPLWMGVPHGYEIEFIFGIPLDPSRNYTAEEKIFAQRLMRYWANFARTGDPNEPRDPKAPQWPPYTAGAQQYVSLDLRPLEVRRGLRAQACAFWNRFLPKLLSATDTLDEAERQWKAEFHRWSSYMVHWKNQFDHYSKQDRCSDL

Regarding `O=C(NP(=O)(NN1CCOCC1)NN1CCOCC1)c1ccc(Cl)cc1`, the zone of inhibition at 5000 µg/mL in the series with Escherichia coli [1] turned out to be 6 mm; in the series on Bacillus subtilis [3], 5 mm. Also, the zone of inhibition at 10000 µg/mL was 12 mm in the series on Bacillus subtilis [2], 8 mm in the series on Bacillus cereus [4] and 13 mm with Escherichia coli [5].
On to `O=C(NP(=O)(NN1CCOCC1)NN1CCOCC1)c1ccccc1`, for which the zone of inhibition at 5000 µg/mL in the series on Escherichia coli [1] came out at 6 mm; in the series on Bacillus subtilis [3], 7 mm. The values for the IC50 at Cholinesterase and on Acetylcholinesterase were 2140 µM and 18600 µM, respectively. Also, the zone of inhibition at 10000 µg/mL with Bacillus subtilis [2] was 13 mm; with Staphylococcus aureus [6], 8 mm; with Escherichia coli [5], 11 mm. In addition, the lipophilicity (logP) in series [7] is -0.78.
As to `O=C(NP(=O)(NN1CCCCC1)NN1CCCCC1)c1ccccc1`, the IC50 at Cholinesterase is 430 µM; at Acetylcholinesterase, 1950 µM. The results for the zone of inhibition at 10000 µg/mL with Bacillus subtilis [2] and in the series on Staphylococcus aureus [6] were 19 mm and 7 mm, respectively. Besides, in the series with Bacillus subtilis [3], the zone of inhibition at 5000 µg/mL is 9 mm. For the same molecule, the logP in series [7] amounted to 1.35.
As for `Cc1ccc(OP(=O)(NN2CCOCC2)NN2CCOCC2)cc1`, the zone of inhibition at 5000 µg/mL is 6 mm in the series on Escherichia coli [1], 10 mm in the series with Staphylococcus aureus [8], 7 mm with Klebsiella pneumoniae [9] and 8 mm with Bacillus subtilis [3]. The zone of inhibition at 10000 µg/mL in the series with Bacillus subtilis [2] is 18 mm; with Staphylococcus aureus [6], 13 mm; in the series on Klebsiella pneumoniae [10], 14 mm; in the series on Escherichia coli [5], 11 mm.
With `O=P(NN1CCOCC1)(NN1CCOCC1)Oc1ccccc1`, the IC50 is 1620 µM against Cholinesterase and 9550 µM on Acetylcholinesterase. Further, the logP in [7] is -0.54.
On Cholinesterase, `O=P(NN1CCOCC1)(NN1CCOCC1)c1ccccc1` had an IC50 of 2450 µM. In addition, the logP in [7] is -1.12.
With `O=P(NN1CCOCC1)(NN1CCOCC1)Oc1ccccc1Cl`, the zone of inhibition at 5000 µg/mL with Escherichia coli [1] and in the series with Bacillus cereus [11] was 7 mm in each case. Also, the zone of inhibition at 10000 µg/mL in the series on Bacillus cereus [4] and in the series on Escherichia coli [5] was 10 mm throughout.
Take `O=C(N[C@H](CO)[C@H](O)c1ccc([N+](=O)[O-])cc1)C(Cl)Cl` [CHLORAMPHENICOL]: the zone of inhibition at 5000 µg/mL in the series on Escherichia coli [1] turned out to be 13 mm; in the series on Staphylococcus aureus [8], 17 mm; in the series on Klebsiella pneumoniae [9] it was 11 mm; in the series on Bacillus cereus [11], 12 mm; in the series with Bacillus subtilis [3], 14 mm. The zone of inhibition at 10000 µg/mL with Bacillus subtilis [2] was 17 mm; with Staphylococcus aureus [6], 22 mm; with Klebsiella pneumoniae [10] it was 15 mm; in the series on Bacillus cereus [4], 15 mm; in the series on Pseudomonas aeruginosa [12] it was 7 mm; in the series on Escherichia coli [5] it was 17 mm.
Regarding `COc1ccc(C(=O)NP(=O)(NN2CCOCC2)NN2CCOCC2)cc1`, the zone of inhibition at 10000 µg/mL in the series on Bacillus subtilis [2] is 13 mm; with Bacillus cereus [4] it was 7 mm; in the series on Escherichia coli [5], 7 mm. Further, the zone of inhibition at 5000 µg/mL with Bacillus subtilis [3] was 7 mm.
With `O=P(O)(NN1CCCCC1)Oc1ccccc1`, the zone of inhibition at 5000 µg/mL amounted to 7 mm in the series with Escherichia coli [1], 7 mm in the series on Bacillus subtilis [3] and 5 mm with Pseudomonas aeruginosa [13]. Also, the IC50 against Cholinesterase is 1580 µM; at Acetylcholinesterase, 5490 µM. Also, the zone of inhibition at 10000 µg/mL with Bacillus subtilis [2] was 15 mm; with Staphylococcus aureus [6], 8 mm; in the series on Pseudomonas aeruginosa [12] it was 10 mm; in the series with Escherichia coli [5], 11 mm. For the same molecule, the logP in series [7] stood at 1.29.
In the case of `O=P(NN1CCCCC1)(NN1CCCCC1)Oc1ccccc1`, the zone of inhibition at 5000 µg/mL in the series with Escherichia coli [1] came out at 7 mm; with Staphylococcus aureus [8] it was 11 mm; in the series with Klebsiella pneumoniae [9], 5 mm; with Bacillus cereus [11], 5 mm; in the series on Bacillus subtilis [3] it was 6 mm. The zone of inhibition at 10000 µg/mL in the series with Bacillus subtilis [2] came to 13 mm; in the series on Staphylococcus aureus [6], 17 mm; with Klebsiella pneumoniae [10], 15 mm; with Bacillus cereus [4] it was 14 mm; in the series with Escherichia coli [5], 15 mm.
